Bioassay records deposited in PubChem BioAssay by several laboratories.
TNAP inh hi DEA = human TNAP enzyme inhibitors, primary screen, biochemical, luminescent, high phosphate acceptor level, uHTS; Alkaline phosphatase, tissue-nonspecific isozyme (Homo sapiens), P05186; purified TNAP, CDP-star luminescence, 1 M DEA; inhibition, % at 20 µM; 0.03% of 200,000 active;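 active means over 50% inhibition of tissue-nonspecific alkaline phosphatase at 20 µM in the single-dose screen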
Target sequence (P05186 whole entry, looked up): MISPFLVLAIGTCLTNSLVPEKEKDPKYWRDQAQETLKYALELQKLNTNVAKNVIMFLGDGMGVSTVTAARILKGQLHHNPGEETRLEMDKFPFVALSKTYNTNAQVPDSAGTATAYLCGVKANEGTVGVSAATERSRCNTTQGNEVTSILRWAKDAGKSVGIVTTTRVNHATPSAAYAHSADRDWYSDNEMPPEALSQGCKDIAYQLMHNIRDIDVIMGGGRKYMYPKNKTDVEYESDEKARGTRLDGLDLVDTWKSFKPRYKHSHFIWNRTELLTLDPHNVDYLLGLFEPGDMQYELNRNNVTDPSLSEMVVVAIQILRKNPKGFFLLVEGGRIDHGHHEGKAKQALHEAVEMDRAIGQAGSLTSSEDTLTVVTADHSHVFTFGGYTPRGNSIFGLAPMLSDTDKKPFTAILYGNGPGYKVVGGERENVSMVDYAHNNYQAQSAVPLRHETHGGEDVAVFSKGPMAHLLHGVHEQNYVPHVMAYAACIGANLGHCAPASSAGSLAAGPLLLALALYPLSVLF
TNAP inh no acc = human TNAP enzyme inhibitors, primary screen, biochemical, luminescent, no phosphate acceptor, uHTS. AID 1012, 2008. purified TNAP, CDP-star luminescence, 30 min. inhibition, % at 20 µM. 0.26% of 200,000 active;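 active means tissue-nonspecific alkaline phosphatase inhibition above about 50% at 20 µM in the single-dose screen, limit read from the data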
PKD1 kinase inh = inhibitors of human PKD1 kinase, biochemical, fluorescence polarization; inhibition, % (test concentration not listed); PKD1 kinase fluorescence polarization assay; 0.056% of 200,000 active; in the data active means inhibition above about 50%
TNAP act hiacc = TNAP activators at high phosphate acceptor level, primary screen, biochemical, luminescence, uHTS; purified TNAP, CDP-star luminescence, 1 M DEA, 30 min; stronger effect = higher value; 0 = EDTA background, 1 = DMSO-only activity; 200,000 tested, under 10 active; activation factor at 20 µM; Alkaline phosphatase, tissue-nonspecific isozyme (Homo sapiens), P05186;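 active means activation factor at least 2 at 20 µM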
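Control set: EDTA negative control, DMSO positive control / Assay system: human TNAP / Quantity: TNAP 1/800 final / Evaluation: TNAP activation factor scaled between EDTA and DMSO control wells / Measured by: luminescent substrate turnover signal / Compound dosing: one dose, 20 µM / Times: 30 min enzyme reaction at room temperature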
A number is an active result; – = inactive; · = not tested or not shown. Shown are actives, neighbours in structure and some others; about 0.35% of the full set was active somewhere.

SMILES	TNAP inh hi DEA	TNAP inh no acc	PKD1 kinase inh	TNAP act hiacc
CCCC(=O)n1nc(-c2cccnc2)nc1NCc1cccs1	–	–	–	–
Cc1c(C(=O)NC(=S)NCC(C)C)oc2ccccc12	–	–	–	–
Nc1ccc(N2CCN(CCCCN3C(=O)C4CCCN4C3=O)CC2)cc1 (stereo unspecified)	–	–	–	–
O=C(Nc1ncc(Br)s1)C1CCCN1S(=O)(=O)c1cccc2cccnc12 (stereo unspecified)	–	–	–	–
O=C(NNC(=O)c1ccc(Cl)cc1Cl)Nc1ccccc1	–	–	–	–
COc1cc(/C=C2/C(=O)c3cccc([N+](=O)[O-])c3C2=O)c(Br)cc1O	–	66.2	–	–
CC(C(=O)NCC1CCCO1)N(C(=O)c1snc(C(N)=O)c1N)c1ccccc1 (stereo unspecified)	–	–	–	–
COc1cccc2c1C(=O)c1c(O)c3c(c(O)c1C2=O)C[C@@](O)(C(=O)CO)C[C@@H]3O[C@H]1C[C@H](N)[C@H](O)[C@H](C)O1	–	–	74.7	–
CC(=O)n1nc(-c2cccnc2)nc1NCc1cccs1	–	57.4	–	–
O=P(O)(O)c1ccccc1OCCOCCOc1ccccc1P(=O)(O)O	–	72.2	–	–
COC(=O)CN(c1ccc(F)cc1)S(=O)(=O)c1ccccc1	–	–	–	–
Oc1cc2c(cc1O)[C@@H](c1ccccc1)CNCC2	–	66.1	–	–
CCOCCCNC(=O)C1CCN(S(=O)(=O)c2ccc(C)cc2)CC1	–	–	–	–
CC(C)CCNC(=O)C(C)N(C(=O)c1snc(C(N)=O)c1N)c1cnc2ccccc2c1 (stereo unspecified)	–	61.9	–	–
CN1CCc2cc(Cl)c(O)cc2[C@@H](c2ccccc2)C1	–	–	·	–
O=P(O)(O)c1ccccc1OCCCCCOc1ccccc1P(=O)(O)O	–	88.9	–	–
Cc1nn(-c2ccccc2)c(C)c1/C=N/NC(=O)c1cc(-c2ccccc2)n[nH]1	–	97.7	–	–
CCCS(=O)(=O)c1c(S(=O)(=O)CCC)c2ccc(C(C)=O)cn2c1C(=O)OC	–	–	–	–
O=[N+]([O-])c1ccccc1NC(=S)N/N=C/c1ccc(O)c(O)c1	–	84.9	–	–
CCCc1cc(=O)[nH]c(SCc2ccccc2)n1	–	–	–	–
CCC(=O)n1nc(-c2cccnc2)nc1NCc1cccs1	–	69.0	–	–
COCCCn1c(=S)[nH]c2ccc(N3CCOCC3)cc2c1=O	–	–	·	–
COc1ccc(Cc2nnc(N=Nc3c(O)[nH]c4ccc(Br)cc34)[nH]c2=O)cc1	–	52.8	–	–
COc1ccc(CCNC(=O)CSc2ccc3ccccc3c2)cc1OC	–	–	–	–
CC(C)(C)n1nc2c(c1NC(=O)c1ccccc1)CS(=O)(=O)C2	–	–	–	–
SMILES	TNAP inh hi DEA	TNAP inh no acc	PKD1 kinase inh	TNAP act hiacc
O=C(CSc1ccc2ccccc2c1)NCCc1ccc(O)c(O)c1	–	53.6	–	–
CCOc1cccc(/C=N/NC(=S)Nc2ccccc2[N+](=O)[O-])c1O	–	–	–	–
O=C(CSc1n[nH]c(-c2ccccc2)n1)NCc1cccc(C(=O)O)c1	–	69.5	–	–
Cc1noc(NS(=O)(=O)c2ccc(NC(=O)CSc3nc4ccccc4[nH]3)cc2)c1C	–	–	–	–
COc1cc(Br)c(C(C)NC(=O)c2cccc(Br)c2)cc1OC (stereo unspecified)	–	–	–	–
Cn1ncc2c1ncn1nc(CCc3ccccc3)nc21	–	59.4	–	–
Cn1c(-n2c(CCCN3C(=O)c4ccccc4C3=O)nc3ccccc3c2=O)nc2ccccc21	–	–	–	–
O=C(/C=C\c1ccco1)c1ccc(NC(=O)c2ccco2)cc1	–	–	–	–
O=C1c2ccccc2C(=O)N1CCCc1nc2ccccc2c(=O)n1CCCn1ccnc1	–	52.9	–	–
CCc1nnc(NC(=O)CSc2nnc(Cc3cc(=O)[nH]c(=O)[nH]3)n2-c2cccc(OC)c2)s1	–	–	–	–
COc1ccc(NC(=S)NCc2ccco2)cc1	–	–	–	–
CC(C)(C)n1nc2c(c1NC(=O)c1cc3ccccc3o1)CS(=O)(=O)C2	–	50.7	–	–
CCCc1cc(=O)[nH]c(SCCCCN2C(=O)c3ccccc3C2=O)n1	–	–	108.7	–
Cc1ccccc1S(=O)(=O)Cc1ccc(C(=O)N2CCN(C3CCCCC3)CC2)o1	–	–	–	–
